Drawing on ChEMBL document CHEMBL1154766, “Synthesis and biological evaluation of new podophyllic aldehyde derivatives with cytotoxic and apoptosis-inducing activities” (2010), this text covers GI50 and Activity for eight molecules.

Broadly, the GI50 is the concentration at which growth is held to half of that of the control.

The test system of experiment [1] is MDA-MB-231. Briefly: Cytotoxicity against human MDA-MB-231 cells after 72 hrs by SRB assay. In kind it is functional. The following applies: MDA-MB-231, 72 h. A digest of the protocol:
(§1)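 SRB growth assay: 5 × 10³ cells/well in RPMI, attached 18 h drug-free, then compound added in DMSO/H₂O 3:7 for 72 h. Fixed with cold 50% TCA 60 min at 4 °C, stained 0.4% SRB in 1% acetic acid 10 min, bound dye solubilized in Tris, OD 490 nm. GI50 from 100[(T−T0)/(C−T0)] = 50; mean of triplicates.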
On the technique in general: The SRB assay estimates cell density from bound dye.

The subject of experiment [2] is A549. Description: Cytotoxicity against human A549 cells after 72 hrs by SRB assay. The following applies: A549, 72 h. In kind it is functional. A digest of the protocol:
as §1

Experiment [3] deals with HT-29. Briefly: Cytotoxicity against human HT-29 cells after 72 hrs by SRB assay. Particulars: HT-29, 72 h. The class given is functional. A digest of the protocol: as §1
In experiment [4] the test system is HT-29. Description: Induction of apoptosis in human HT-29 cells assessed as accumulation at subG1 phase at 1 uM after 24 hrs by flow cytometry. The class given is functional. A digest of the protocol: (§2)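 HT-29 cells incubated at 1 μM for 24, 48 or 72 h alongside untreated controls. (3-5) × 10⁵ cells fixed overnight in 70% ethanol at 4 °C, PBS-washed three times, then treated 1 h at room temperature with 1 mg/mL RNase A and 20 μg/mL propidium iodide. DNA content read by flow cytometry; apoptosis taken as % cells in sub-G1 peak. Representative of three independent experiments.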
Background: Flow cytometry measures light scatter and fluorescence of single cells or particles in a stream.

In experiment [5] the test system is HT-29. Description: Cell cycle arrest in human HT-29 cells assessed as accumulation at G0/G1 phase at 1 uM after 24 hrs by flow cytometry. The class given is functional. A digest of the protocol:
as §2

Experiment [6] relates to HT-29. Description: Cell cycle arrest in human HT-29 cells assessed as accumulation at S phase at 1 uM after 24 hrs by flow cytometry. In kind it is functional. Summed up: as §2
Experiment [7] has as its system HT-29. Description: Cell cycle arrest in human HT-29 cells assessed as accumulation at G2/M phase at 1 uM after 24 hrs by flow cytometry. In kind it is functional. A digest of the protocol:
as §2

For experiment [8], the system named is HT-29. Briefly: Induction of apoptosis in human HT-29 cells assessed as accumulation at subG1 phase at 1 uM after 48 hrs by flow cytometry. In kind it is functional. Summed up:
as §2

For experiment [9], the system named is HT-29. Description: Cell cycle arrest in human HT-29 cells assessed as accumulation at G0/G1 phase at 1 uM after 48 hrs by flow cytometry. In kind it is functional. Summed up:
as §2

Experiment [10] relates to HT-29. Briefly: Cell cycle arrest in human HT-29 cells assessed as accumulation at S phase at 1 uM after 48 hrs by flow cytometry. In kind it is functional. Summed up: as §2
In experiment [11] the test system is HT-29. Briefly: Cell cycle arrest in human HT-29 cells assessed as accumulation at G2/M phase at 1 uM after 48 hrs by flow cytometry. In kind it is functional. Summed up: as §2
The test system of experiment [12] is HT-29. Briefly: Induction of apoptosis in human HT-29 cells assessed as accumulation at subG1 phase at 1 uM after 72 hrs by flow cytometry. In kind it is functional. A digest of the protocol:
as §2

In experiment [13] the test system is HT-29. Description: Cell cycle arrest in human HT-29 cells assessed as accumulation at G0/G1 phase at 1 uM after 72 hrs by flow cytometry. In kind it is functional. Summed up:
as §2

Experiment [14] relates to HT-29. Briefly: Cell cycle arrest in human HT-29 cells assessed as accumulation at S phase at 1 uM after 72 hrs by flow cytometry. In kind it is functional. A digest of the protocol: as §2
Experiment [15] relates to HT-29. Description: Cell cycle arrest in human HT-29 cells assessed as accumulation at G2/M phase at 1 uM after 72 hrs by flow cytometry. In kind it is functional. A digest of the protocol: as §2
In experiment [16] the test system is HT-29. Briefly: Induction of microtubule disruption in human HT-29 cells at 1 uM after 24 hrs. In kind it is cell-based. A digest of the protocol: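 HT-29 cells on poly-L-lysine coverslips exposed to 1 μM for 24 h, washed in HPEM (pH 6.6), fixed with 4% paraformaldehyde 15 min, permeabilized with 0.5% Triton X-100. Anti-α-tubulin mouse monoclonal (1:150, 1 h) then CY3 anti-mouse IgG (1 h, 4 °C); nuclei DAPI-stained; imaged by confocal microscopy. Representative of at least three experiments.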

Activity calls are given as the source filed them. The calls are words filed in the database; no cut-off is given here.

Turning to `COc1cc([C@@H]2c3cc4c(cc3C=C(C=O)[C@H]2C(=O)OC/C=C/c2ccccc2)OCO4)cc(OC)c1OC`, the results for the GI50 in [1], in experiment [2] and in experiment [3] were 130 nM, 32 nM and 36 nM, respectively. In addition, the Activity came to 0.4% in experiment [4]; 1.4% in experiment [5]; 1.8% in [6]; 96.4% in [7]; 5.2% in experiment [8]; 5.3% in [9]. In addition, the Activity in [10] was 4.2%; in [11], 85.3%; in experiment [12], 33.7%; in experiment [13], 21.1%; in experiment [14], 22%; in experiment [15], 23.2%. Besides, the result in [16] was Active.

Take `CCOC(=O)COC(=O)[C@@H]1C(C=O)=Cc2cc3c(cc2[C@H]1c1cc(OC)c(OC)c(OC)c1)OCO3`: the 50% growth inhibitory concentration (GI50) in experiment [1] was 110 nM; in experiment [2], 13 nM; in [3], 28 nM. Further, the Activity in experiment [4] came to 0.5%; in [5], 1%; in experiment [6], 0.9%; in experiment [7], 97.6%; in [8], 6.3%; in [9], 4.7%. Also, the Activity in experiment [10] is reported as 3.4%; in [11], 85.6%; in experiment [12], 30.6%; in experiment [13], 16.4%; in experiment [14], 19.2%; in [15], 33.8%. In experiment [16], the result was Active.

As to `COc1cc(COC(=O)[C@@H]2C(C=O)=Cc3cc4c(cc3[C@H]2c2cc(OC)c(OC)c(OC)c2)OCO4)cc(OC)c1OC`, the results for the concentration for 50% growth inhibition (GI50) in experiment [1], in experiment [2] and in experiment [3] were 42 nM, 34 nM and 20 nM, respectively. The Activity in experiment [4] came to 0.5%; in experiment [5] it was 0.9%; in [6], 1.1%; in experiment [7], 97.5%; in experiment [8], 8.6%; in experiment [9], 6.8%. The Activity in experiment [10] was found to be 5.1%; in experiment [11], 79.5%; in experiment [12], 32.3%; in experiment [13], 18.3%; in experiment [14] it was 12.9%; in experiment [15], 36.5%. In addition, in [16], the result was Active.

`CCCCCCCOC(=O)[C@@H]1C(C=O)=Cc2cc3c(cc2[C@H]1c1cc(OC)c(OC)c(OC)c1)OCO3`: the concentration for 50% growth inhibition (GI50) in experiment [1] worked out at 2500 nM; in experiment [2], 1000 nM; in [3], 1000 nM. The Activity in [4] is 19.6%; in experiment [5], 14.6%; in [6] it was 42.6%; in [7] it was 23.2%; in experiment [8] it was 29.2%; in experiment [9], 25.3%. Moreover, the Activity in experiment [10] amounted to 29.6%; in [11] it was 15.9%; in [12], 82.3%; in experiment [13], 16.7%; in experiment [14], 0.4%; in experiment [15], 0.6%. In addition, in experiment [16], the result was inactive.

For `C=CCOC(=O)[C@@H]1C(C=O)=Cc2cc3c(cc2[C@H]1c1cc(OC)c(OC)c(OC)c1)OCO3`, the figures for the concentration for 50% growth inhibition (GI50) in [1], in experiment [2] and in experiment [3] were 150 nM, 30 nM and 20 nM, respectively. For the same molecule, the Activity in experiment [4] is reported as 0.3%; in experiment [5], 3.9%; in [6], 4.5%; in experiment [7], 91.3%; in [8], 1.8%; in experiment [9] it was 10.9%. The Activity in [10] amounted to 3.9%; in experiment [11] it was 83.4%; in [12], 41.6%; in [13], 33.6%; in experiment [14], 16.8%; in experiment [15] it was 8%. Moreover, in experiment [16], the result was Active.

Consider `CCNC(=O)[C@@H]1C(C=O)=Cc2cc3c(cc2[C@H]1c1cc(OC)c(OC)c(OC)c1)OCO3`, for which the GI50 in experiment [1] worked out at 7100 nM; in [2], 4500 nM; in experiment [3] it was 8000 nM. Also, the Activity in experiment [4] came out at 25%; in experiment [5], 51.7%; in experiment [6] it was 9.8%; in [7], 13.5%; in experiment [8], 61.7%; in [9] it was 33%. The Activity was found to be 3% in experiment [10]; 2.3% in [11]; 93.8% in experiment [12]; 5.3% in experiment [13]; 0.5% in experiment [14]; 0.4% in experiment [15]. Further, the result in experiment [16] was inactive.

Regarding `COc1cc([C@@H]2c3cc4c(cc3C=C(C=O)[C@H]2C(=O)OCCCBr)OCO4)cc(OC)c1OC`, the 50% growth inhibitory concentration (GI50) in experiment [1] came out at 170 nM; in [2], 130 nM; in [3] it was 140 nM. Besides, the Activity is on record as 29.2% in experiment [4]; 46.9% in experiment [5]; 9.7% in experiment [6]; 14.2% in [7]; 34.6% in experiment [8]; 38.9% in [9]. The Activity in [10] is recorded as 8.4%; in experiment [11] it was 18.1%; in experiment [12], 67.7%; in [13] it was 31.6%; in [14] it was 0.3%; in experiment [15], 0.4%. Besides, in experiment [16], the outcome was inactive.

With `COc1ccc(NC(=O)[C@@H]2C(C=O)=Cc3cc4c(cc3[C@H]2c2cc(OC)c(OC)c(OC)c2)OCO4)cc1`, the results for the concentration for 50% growth inhibition (GI50) in experiment [1], in experiment [2] and in [3] were 4600 nM, 1200 nM and 800 nM, respectively. Besides, the Activity in experiment [4] turned out to be 13.6%; in experiment [5], 48%; in experiment [6] it was 13.2%; in experiment [7], 25.2%; in [8], 45.2%; in experiment [9], 50.4%. The Activity in experiment [10] came to 1.8%; in experiment [11], 2.6%; in experiment [12], 52.6%; in [13], 36.4%; in experiment [14], 8.4%; in experiment [15] it was 2.6%. In addition, in [16], the result was inactive.
